An excerpt weighted towards active compounds, which were near 3.4% of everything screened.
TAAR1 ag: human TAAR1 agonism | Q96RJ0 | CHO RD-HGA16 TAAR1, Fluo-8 calcium fluorescence; vehicle wells 0%, saturating PEA agonist 100% | activation, % at 3 µM | 360,000 compounds, 0.99% hits | AID 624467;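 active means activation above the mean activation of all test compounds in the run plus 3 SD, cut at about 38% in these data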
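Test system: RD-HGA16 (CHO) cells co-expressing Gα16 and hTAAR1 / Benchmarks: DMSO vehicle as 0%, PEA at EC100 as 100% / Repeats: no replicates (n 1) / Measure: % activation from peak over basal fluorescence ratio, DMSO-to-PEA scaled / Timing: 17-24 h plating, Fluo-8 75 min 37 °C, 30 min RT / Technique: kinetic Fluo-8 calcium fluorescence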
GPR7 antag: human neuropeptides B/W receptor 1 antagonism; GPR7-expressing cells, fluorescence antagonist assay; inhibition, % at 4.4 µM; 290,000 compounds, 1.1% hits; AID 1861; in the data active means inhibition above about 16%, passing the limit was not always enough;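 further: cells stimulated with the agonist NPW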
LANA-H2B inh: blocks KSHV LANA binding to histone H2A/H2B. cell-free LANA-H2A/H2B peptide, fluorescence polarization. inhibition, % (concentration not given with the values). 320,000 compounds, 0.6% hits; in the data active means inhibition mostly above about 10%, no sharp cut-off; inactive means mostly below about 6.7%
TAAR1 antag: human TAAR1 antagonism; CHO RD-HGA16 TAAR1, Fluo-8 calcium fluorescence, antagonist; inhibition, % at 3 µM; 360,000 compounds, 1.5% hits;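 active means inhibition above a per-plate cutoff, the mean inhibition of test compounds on that plate plus 3 SD, cut at about 49% in these data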
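Material: CHO RD-HGA16 cells bearing hTAAR1; compound dosing: one-point dosing, 3 µM nominal final; schedule: dye loading 75 min at 37 °C, then 30 min room temperature; measured by: calcium fluorescence with Fluo-8; control set: vehicle and agonist controls; replication: n of 1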
TRPML3 ag: human mucolipin-3 channel agonism | Q8TDD5 | HEK293 TRPML3-YFP, Fluo-8 calcium fluorescence; 100% = the carbachol control signal | activation, % at 3 µM | 220,000 compounds, 0.29% hits | AID 1448;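 active means activation above its plate's cutoff, the mean activation of the plate's test wells plus 3 SD, cut at about 12% in these data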
Target sequence (Q8TDD5 whole entry, looked up): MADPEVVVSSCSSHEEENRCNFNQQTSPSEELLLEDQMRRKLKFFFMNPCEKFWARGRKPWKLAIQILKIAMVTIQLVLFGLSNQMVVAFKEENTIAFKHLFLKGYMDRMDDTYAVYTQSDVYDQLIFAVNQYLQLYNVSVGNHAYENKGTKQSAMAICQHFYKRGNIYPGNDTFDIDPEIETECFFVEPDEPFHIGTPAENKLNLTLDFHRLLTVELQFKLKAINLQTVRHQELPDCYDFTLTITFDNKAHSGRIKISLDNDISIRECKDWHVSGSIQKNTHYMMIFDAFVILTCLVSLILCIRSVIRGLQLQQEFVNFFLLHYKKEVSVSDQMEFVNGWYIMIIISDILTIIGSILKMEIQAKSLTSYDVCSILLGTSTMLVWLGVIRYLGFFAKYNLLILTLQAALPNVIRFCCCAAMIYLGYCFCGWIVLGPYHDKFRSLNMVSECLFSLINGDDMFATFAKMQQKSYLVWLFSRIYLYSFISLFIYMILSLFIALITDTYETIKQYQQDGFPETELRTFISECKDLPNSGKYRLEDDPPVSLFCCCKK
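Test system: TRPML3-YFP stable HEK293 cells. Doses: single point at 3 µM. Incubation: dye loading 1 h 37 °C then 30 min ambient, 125 s read. Signal: Fluo-8 calcium dye fluorescence, ex 470-495, em 515-575 nm. Measure: percent activation from peak-to-basal fluorescence ratio, scaled between DMSO and carbachol.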
TRPN1 ag: activates the zebrafish TRPN1 channel; 220,000 compounds, 0.18% hits; AID 1424; HEK293 zebrafish TRPN1-YFP, Fluo-8 calcium fluorescence; 100% = response to 87 µM carbachol; activation, % at 3 µM;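 active means activation above its plate's cutoff, the mean activation of test wells on that plate plus 3 SD, cut at about 19% in these data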
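System: zebrafish TRPN1-YFP in HEK293 cells / Dosing: 3 µM single point / Timing: dye loading 1 h at 37 °C, then 30 min room temperature / Signal: Fluo-8 calcium fluorescence, excitation 470-495 nm, emission 515-575 nm / Read-out basis: percent activation from peak over basal fluorescence ratio, control-normalized / Control set: high carbachol 87 µM, low DMSO alone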
Of the large screens only hits and unclear results are named; the others gave an inactive call.

CCc1ccc(S(=O)(=O)/N=C2\C=C(NS(=O)(=O)c3ccccc3)C(=O)c3ccccc32)cc1	none (no result: LANA-H2B inh, TRPML3 ag, TRPN1 ag)
Cc1ccc(CNC(=O)C2CCCN(S(=O)(=O)c3cnc[nH]3)C2)cc1 (stereo not given)	none
COc1ccc(S(=O)(=O)N2CCC(C(=O)NC3CCCC3)CC2)cc1OC	LANA-H2B inh 16 (no result: TRPML3 ag, TRPN1 ag)
COc1ccc2[nH]c3c(N4CC(C)OC(C)C4)ncnc3c2c1 (stereo not given)	none
COc1cccc(S(=O)(=O)NCc2ccc(C(=O)Nc3ccc(Cl)c(Cl)c3)cc2)c1	none
COc1ccnc(Oc2ccccc2)c1C(=O)N/C=N/OCc1ccc(F)cc1Cl	TAAR1 antag 61
CC(OC(=O)CNS(=O)(=O)c1ccc2ccccc2c1)C(=O)N(C)c1ccccc1 (stereo not given)	none (no result: TRPML3 ag, TRPN1 ag)
COc1ccc2c(c1)[nH]c1c(N3CCSCC3)ncnc12	none
CCC1CCC(N2CCN(c3ccccc3F)CC2)CC1 (stereo not given)	none (no result: TRPML3 ag, TRPN1 ag)
C=CCOc1ccc(C[C@H](N)C(=O)NC[C@H]2O[C@@H](n3cc(C)c(=O)[nH]c3=O)C[C@@H]2O)cc1	none (no result: GPR7 antag, LANA-H2B inh, TRPML3 ag, TRPN1 ag)
COc1cccc(CNc2ccc3[nH]c(=O)[nH]c3c2)c1OCc1ccc(F)cc1	TAAR1 antag 50 (no result: TRPML3 ag, TRPN1 ag)
OC(COc1ccccc1Cl)CN1CCN(CC(O)COc2ccccc2Cl)CC1 (stereo not given)	TAAR1 antag 50
CCc1cccc(OCC(=O)Nc2ccc(C)c(S(=O)(=O)N3CCCCCC3)c2)c1	TAAR1 antag 50.1 (no result: GPR7 antag, LANA-H2B inh, TRPML3 ag, TRPN1 ag)
COc1ccc(C(=O)C(CN2CCOCC2)c2ccccc2)cc1F (stereo not given)	GPR7 antag 35.1 (no result: LANA-H2B inh)
Cc1ccc(C2(CCNC(C)c3cccs3)CCOC(C(C)C)C2)cc1 (stereo not given)	none (no result: LANA-H2B inh)
Cc1ccc(NC(=O)COc2ccc(N(C)C(=O)C(C)(C)C)cc2)cc1S(=O)(=O)N1CCCCC1	TAAR1 antag 51.9 (no result: GPR7 antag, TRPML3 ag, TRPN1 ag)
NC(=O)c1ccc(NC(=O)c2ccc(COc3ccccc3Br)cc2)cc1	none (no result: GPR7 antag, LANA-H2B inh, TRPML3 ag, TRPN1 ag)
CC(=O)Nc1ccc(NC(=O)c2ccc(N(Cc3ccccc3C)S(C)(=O)=O)cc2)cc1	none (no result: GPR7 antag, TRPML3 ag, TRPN1 ag)
CCOc1ccc(C(C(=O)NCC2CCCO2)N(C(=O)c2snc(C(N)=O)c2N)c2ccccc2F)cc1 (stereo not given)	none (no result: TRPML3 ag, TRPN1 ag)
CC(C)(C)OC(=O)NCc1ccc(NC(=O)c2nc[nH]c2C(=O)NCCCCCCNC(=O)c2[nH]cnc2C(=O)Nc2ccc(CNC(=O)OC(C)(C)C)cc2)cc1	none (no result: GPR7 antag, TRPML3 ag, TRPN1 ag)
CCc1nc2ccc(C(=O)Nc3cc(-c4ccccc4)ccc3OC)cn2c1N(C)Cc1nccs1	TAAR1 antag 54 (no result: GPR7 antag, LANA-H2B inh, TRPML3 ag, TRPN1 ag)
O=C(CCN1C(=O)/C(=C\c2cccs2)SC1=S)Nc1ccccn1	TAAR1 ag 44
CC(=O)N(CCc1ccccc1)Cc1cc2ccc(C)c(C)c2[nH]c1=O	TAAR1 ag 40.9 (no result: TRPML3 ag, TRPN1 ag)
COc1ccc(C(=O)CCC(=O)NCCc2c[nH]c3ccccc23)cc1	none (no result: TRPML3 ag, TRPN1 ag)
O=C1NC(=S)N/C1=C\c1ccccc1OCc1ccc(C(=O)O)cc1	none
CC(=O)c1cnc(-c2ccccn2)s1	LANA-H2B inh 18
Cc1ccc(C)c(S(=O)(=O)/N=C2\C=C(NS(=O)(=O)c3ccccc3)C(=O)c3ccccc32)c1	LANA-H2B inh 31 (no result: TRPML3 ag, TRPN1 ag)
CCOc1ccc(CSC(=N)N)cc1	none
CCc1cccc(C)c1NC(=O)COC(=O)CNS(=O)(=O)/C=C/c1ccccc1	none
CN(C)C(=O)c1cccc(-c2cccc(-c3nc(C(=O)NCc4ccccc4)cc4c3[C@@H](CCO)N(S(=O)C(C)(C)C)C4)c2)c1 (stereo not given in full)	TAAR1 antag 61.3 (no result: GPR7 antag, LANA-H2B inh, TRPML3 ag, TRPN1 ag)
COCCCNC(=S)N1CCN(c2nc(-c3ccc(Cl)cc3)cs2)CC1	TAAR1 antag 62 (no result: GPR7 antag, LANA-H2B inh, TRPML3 ag, TRPN1 ag)
COc1ncc(-c2ccc(N3C(c4ccsc4)=Cc4ccc(F)cc4C3CC(C)=O)cc2)cn1 (stereo not given)	none (no result: GPR7 antag, LANA-H2B inh, TRPML3 ag, TRPN1 ag)
Cc1ccc(O)c(C(=O)c2cc(C#N)c(=O)n(-c3nccs3)c2)c1	TAAR1 ag 51, TRPML3 ag 19, TRPN1 ag 45
COc1ccc(CCNC(=O)C(=O)NCC2CCCN2S(=O)(=O)c2ccccc2)cc1OC (stereo not given)	TAAR1 antag 49.1 (no result: GPR7 antag, TRPML3 ag, TRPN1 ag)
O=C(Nc1ccc(Cl)c(Cl)c1)c1cccc(S(=O)(=O)NCc2cccnc2)c1	GPR7 antag 29.6
CN(C=O)c1ccc(CSc2ccccc2)cc1	none (no result: GPR7 antag, LANA-H2B inh, TRPML3 ag, TRPN1 ag)
